Laboratory results: ChEMBL document CHEMBL3861983, “Synthesis and biological evaluation of the codrug of Leonurine and Aspirin as cardioprotective agents” (Bioorg Med Chem Lett, 2016)
The source made the active and inactive calls.

Key:
Assay type in all cases: functional, cell-based
H9c2 [1] = assay: Cardioprotective activity against hypoxia-induced cytotoxicity in rat H9c2 cells assessed as increase in cell viability at 0.1 uM preincubated for 8 hrs followed by H2O2 addition for 2 hrs by MTT assay
In short: (§1)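 H9c2 cells were pretreated with compound for 8 h, then exposed to H2O2 (40 mM) in culture medium for 2 h. Viability was read by MTT at 0.1, 1, 10 and 100 μM, relative to untreated control and H2O2-only model groups. Values are mean ± SEM of more than three independent experiments.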

[2] = Cardioprotective activity against hypoxia-induced oxidative stress in rat H9c2 cells assessed as antioxidant activity by measuring increase in catalase activity at 0.1 uM preincubated for 8 hrs followed by H2O2 addition for 2 hrs by spectrophotometry
In short: (§2)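 H9c2 cells were pretreated with compound for 8 h, then given H2O2 (40 mM) in medium for 2 h. Measured read-outs were LDH leakage into the culture supernatant, MDA level, and SOD and catalase activities. Values are mean ± SEM of more than three independent experiments, versus model and control groups.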

H9c2 [3] = assay: Increase in No level in rat H9c2 cells at 0.1 uM preincubated for 8 hrs followed by H2O2 addition for 2 hrs by ELISA
In short: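 NO concentration was measured in the culture supernatant of H9c2 cells. Cells were pretreated with compound for 8 h before 2 h H2O2 (40 mM) exposure. Values are mean ± SEM of more than three independent experiments, versus the model group.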

[4] = Cardioprotective activity against hypoxia-induced oxidative stress mediated inflammation in rat H9c2 cells assessed as suppression of TNF-alpha in supernatant at 0.1 uM preincubated for 8 hrs followed by H2O2 addition for 2 hrs by ELISA
In short: (§3)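 TNF-α, IL-6 and IL-1β in the culture supernatant were quantified with ELISA kits. H9c2 cells were pretreated with compound for 8 h, then given 2 h H2O2 (40 mM). Values are mean ± SEM of more than three independent experiments, versus the H2O2 model group.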

[5] = Cardioprotective activity against hypoxia-induced oxidative stress in rat H9c2 cells assessed as antioxidant activity by measuring increase in SOD activity at 0.1 uM preincubated for 8 hrs followed by H2O2 addition for 2 hrs by spectrophotometry; in short: as §2
[6] = Cardioprotective activity against hypoxia-induced apoptosis in rat H9c2 cells assessed as increase in Bcl-2 expression at 0.1 uM preincubated for 8 hrs followed by H2O2 addition for 2 hrs by Western blotting analysis
In short: (§4)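 Bax and Bcl-2 protein expression was measured in H9c2 cells pretreated with compound for 8 h, then injured with H2O2 (40 mM) for 2 h. Levels were compared with control and H2O2 model groups. Values are mean ± SEM of more than three independent experiments.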

[7] = Cardioprotective activity against hypoxia-induced apoptosis in rat H9c2 cells assessed as reduction in total apoptotic cells at 0.1 uM preincubated for 8 hrs followed by H2O2 addition for 2 hrs by Annexin-V FITC/propidium iodide staining based flow cytometry
In short: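 After 8 h compound pretreatment, H9c2 cells got a 2 h H2O2 (40 mM) insult. They were stained with Annexin V-FITC/PI and analysed by flow cytometry, counting total apoptotic cells including necrotic cells. Values are mean ± SEM of more than three independent experiments, versus model and control groups.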

[8] = Cardioprotective activity against hypoxia-induced oxidative stress mediated inflammation in rat H9c2 cells assessed as suppression of IL-6 in supernatant at 0.1 uM preincubated for 8 hrs followed by H2O2 addition for 2 hrs by ELISA; in short: as §3
[9] = Cardioprotective activity against hypoxia-induced apoptosis in rat H9c2 cells assessed as reduction in Bax expression at 0.1 uM preincubated for 8 hrs followed by H2O2 addition for 2 hrs by Western blotting analysis; in short: as §4
[10] = Cardioprotective activity against hypoxia-induced oxidative stress in rat H9c2 cells assessed as antioxidant activity by measuring reduction in LDH leakage in supernatant at 0.1 uM preincubated for 8 hrs followed by H2O2 addition for 2 hrs by spectrophotometry; in short: as §2
[11] = Cardioprotective activity against hypoxia-induced oxidative stress in rat H9c2 cells assessed as antioxidant activity by measuring reduction in MDA levels at 0.1 uM preincubated for 8 hrs followed by H2O2 addition for 2 hrs by spectrophotometry; in short: as §2
[12] = Cardioprotective activity against hypoxia-induced oxidative stress mediated inflammation in rat H9c2 cells assessed as suppression of IL-1beta in supernatant at 0.1 uM preincubated for 8 hrs followed by H2O2 addition for 2 hrs by ELISA; in short: as §3
H9c2 [13] = assay: Cardioprotective activity against hypoxia-induced cytotoxicity in rat H9c2 cells assessed as increase in cell viability at 1 uM preincubated for 8 hrs followed by H2O2 addition for 2 hrs by MTT assay; in short: as §1
[14] = Cardioprotective activity against hypoxia-induced oxidative stress in rat H9c2 cells assessed as antioxidant activity by measuring increase in SOD activity at 1 uM preincubated for 8 hrs followed by H2O2 addition for 2 hrs by spectrophotometry; in short: as §2
[15] = Cardioprotective activity against hypoxia-induced oxidative stress in rat H9c2 cells assessed as reduction in MDA levels at 1 uM preincubated for 8 hrs followed by H2O2 addition for 2 hrs in presence of leonurine by spectrophotometry; in short: as §2
[16] = Cardioprotective activity against hypoxia-induced oxidative stress mediated inflammation in rat H9c2 cells assessed as suppression of TNF-alpha in supernatant at 1 uM preincubated for 8 hrs followed by H2O2 addition for 2 hrs by ELISA; in short: as §3
[17] = Cardioprotective activity against hypoxia-induced oxidative stress mediated inflammation in rat H9c2 cells assessed as suppression of IL-6 in supernatant at 1 uM preincubated for 8 hrs followed by H2O2 addition for 2 hrs in presence of leonurine by ELISA; in short: as §3
[18] = Cardioprotective activity against hypoxia-induced oxidative stress mediated inflammation in rat H9c2 cells assessed as suppression of IL-1beta in supernatant at 1 uM preincubated for 8 hrs followed by H2O2 addition for 2 hrs in presence of leonurine by ELISA; in short: as §3
[19] = Cardioprotective activity against hypoxia-induced oxidative stress mediated inflammation in rat H9c2 cells assessed as suppression of TNF-alpha in supernatant at 1 uM preincubated for 8 hrs followed by H2O2 addition for 2 hrs in presence of leonurine by ELISA; in short: as §3
[20] = Cardioprotective activity against hypoxia-induced oxidative stress in rat H9c2 cells assessed as antioxidant activity by measuring increase in SOD activity at 1 uM preincubated for 8 hrs followed by H2O2 addition for 2 hrs in presence of leonurine by spectrophotometry; in short: as §2
[21] = Cardioprotective activity against hypoxia-induced oxidative stress mediated inflammation in rat H9c2 cells assessed as suppression of IL-6 in supernatant at 1 uM preincubated for 8 hrs followed by H2O2 addition for 2 hrs by ELISA; in short: as §3
[22] = Cardioprotective activity against hypoxia-induced oxidative stress mediated inflammation in rat H9c2 cells assessed as suppression of IL-1beta in supernatant at 1 uM preincubated for 8 hrs followed by H2O2 addition for 2 hrs by ELISA; in short: as §3
[23] = Cardioprotective activity against hypoxia-induced oxidative stress in rat H9c2 cells assessed as antioxidant activity by measuring increase in catalase activity at 1 uM preincubated for 8 hrs followed by H2O2 addition for 2 hrs by spectrophotometry; in short: as §2
[24] = Cardioprotective activity against hypoxia-induced oxidative stress in rat H9c2 cells assessed as antioxidant activity by measuring reduction in MDA levels at 1 uM preincubated for 8 hrs followed by H2O2 addition for 2 hrs by spectrophotometry; in short: as §2
H9c2 [25] = assay: Cardioprotective activity against hypoxia-induced cytotoxicity in rat H9c2 cells assessed as increase in cell viability at 0.1 to 100 uM preincubated for 8 hrs followed by H2O2 addition for 2 hrs by MTT assay; in short: as §1
[26] = Cardioprotective activity against hypoxia-induced oxidative stress mediated inflammation in rat H9c2 cells assessed as suppression of IL-6 in supernatant at 1 uM preincubated for 8 hrs followed by H2O2 addition for 2 hrs in presence of aspirin by ELISA; in short: as §3
[27] = Cardioprotective activity against hypoxia-induced oxidative stress mediated inflammation in rat H9c2 cells assessed as suppression of IL-1beta in supernatant at 1 uM preincubated for 8 hrs followed by H2O2 addition for 2 hrs in presence of aspirin by ELISA; in short: as §3
[28] = Cardioprotective activity against hypoxia-induced oxidative stress in rat H9c2 cells assessed as reduction in MDA levels at 1 uM preincubated for 8 hrs followed by H2O2 addition for 2 hrs in presence of aspirin by spectrophotometry; in short: as §2
[29] = Cardioprotective activity against hypoxia-induced oxidative stress mediated inflammation in rat H9c2 cells assessed as suppression of TNF-alpha in supernatant at 1 uM preincubated for 8 hrs followed by H2O2 addition for 2 hrs in presence of aspirin by ELISA; in short: as §3
[30] = Cardioprotective activity against hypoxia-induced oxidative stress in rat H9c2 cells assessed as antioxidant activity by measuring increase in SOD activity at 1 uM preincubated for 8 hrs followed by H2O2 addition for 2 hrs in presence of aspirin by spectrophotometry; in short: as §2

Measured: Activity

COc1cc(C(=O)OCCCCNC(=N)N)cc(OC)c1OC(=O)CCNC(=O)c1ccccc1OC(C)=O
active: H9c2 [1] | [2] | H9c2 [3] | [4] | [5] | [6] | [7] | [8] | [9] | [10] | [11] | [12]

CC(=O)Oc1ccccc1C(=O)O
active: H9c2 [13] | [14] | [15] | [16] | [17] | [18] | [19] | [20] | [21] | [22] | [23] | [24]

COc1cc(C(=O)OCCCCNC(=N)N)cc(OC)c1OC(=O)CCNC(=O)c1ccccc1O
active: H9c2 [25]

COc1cc(C(=O)OCCCCNC(=N)N)cc(OC)c1O
active: [26] | [27] | H9c2 [13] | [14] | [28] | [16] | [29] | [21] | [22] | [23] | [24] | [30]
